According to ChEMBL document CHEMBL5136984, “Synthesis and antiproliferative activity of 6BrCaQ-TPP conjugates for targeting the mitochondrial heat shock protein TRAP1” (Eur J Med Chem, 2022):
Activity calls are given as the source filed them. The calls are words filed in the database; no cut-off is given here.

Assays:
[1] = tested on: MDA-MB-231; assay: Cytotoxicity against human MDA-MB-231 cells assessed as concentration required for complete tumor growth inhibition incubated for 72 hrs by Celltiter Glo assay; type: functional
Summary of the method: (§1)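 MDA-MB-231 cells exposed for 72 h; survival quantified by CellTiter Glo luminescence. GI50 = 50% growth inhibition; TGI = concentration at which final cell number equals the starting number; LC50 and IC50 also derived from the same curves.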

[2] = tested on: MDA-MB-231; assay: Cytotoxicity against human MDA-MB-231 cells assessed as cell growth inhibition incubated for 72 hrs by Celltiter Glo assay; type: functional, cell-based; details: for GI50: MDA-MB-231, time 72 hrs; for IC50: MDA-MB-231, 72 h; summary of the method: as §1
[3] = tested on: MDA-MB-231; assay: Cytotoxicity against human MDA-MB-231 cells assessed as induction of cell death incubated for 72 hrs by Celltiter Glo assay; type: functional; details: read-out: LC50 (the source's name)
Summary of the method: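 MDA-MB-231 cells were exposed to compounds for 72 h, and survival was quantified by CellTiter-Glo luminescence. From the curves, GI50 (50% growth inhibition), TGI (cell number equal to that at start), LC50 (end cell number 50% of start) and IC50 (50% inhibition of cell activity) were derived.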

[4] = tested on: HCT-116; assay: Cytotoxicity against human HCT-116 cells assessed as cell viability at 1 uM incubated for 72 hrs by MTT assay relative to control; type: functional; details: read-out: Activity
Summary of the method: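 MTT read-out after 72 h exposure; 2,500 cells/well seeded and treated 24 h later. MTT solution (5 mg/mL) added for 2 h, medium replaced by DMSO, absorbance at 570 nm corrected for cell-free blanks with compound. Untreated cells taken as 100% metabolic activity. Quadruplicate wells, experiment repeated at least three times.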

[5] = Drug localization in vesicle of human A549 cells at 2 uM measured after 4 hrs by MitoTracker Deep Red based confocal microscopic analysis; details: a549, 4 h
[6] = tested on: HT-29; assay: Induction of mitochondrial membrane potential depolarization in human HT-29 cells assessed as reduction in fluorescence intensity at 0.1 to 1 uM measured after 2 to 6 hrs by TMRE staining based analysis relative to control; type: functional; set-up: scale not given: the % may be the effect or the level left; details: dose 0.1-1 µM, time 2-6 hrs
Summary of the method: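 HT-29 cells (2,500/well) seeded the day before, exposed 2, 3 or 6 h at 0.1, 0.5 and 1 µM. CCCP 50 µM for 20 min served as depolarization control. TMRE added at 200 nM final for 20 min at 37 °C, fluorescence read by microplate, relative to untreated cells. 3–8 replicate wells per condition.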

[7] = tested on: PC-3; assay: Cytotoxicity against human PC-3 cells assessed as induction of cell death incubated for 72 hrs by MTS assay; type: functional; details: read-out: LC50 (the source's name)
[8] = tested on: HCT-116; assay: Cytotoxicity against human HCT-116 cells assessed as induction of cell death incubated for 72 hrs by MTT assay; type: functional; details: read-out: LC50 (the source's name)
Summary of the method: (§2)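 Cells were seeded at 2,500 per well and treated 24 h later for 72 h, with 4 replicates per condition and at least three independent experiments. MTT (5 mg/mL solution) was added for 2 h, then the medium was replaced by DMSO. Absorbance at 570 nm was blank-corrected using cell-free wells containing compound, and untreated cells were set as 100% metabolic activity.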

[9] = tested on: MDA-MB-231; assay: Cytotoxicity against human MDA-MB-231 cells assessed as induction of cell death incubated for 72 hrs by MTT assay; type: functional; details: read-out: LC50 (the source's name); summary of the method: as §2
[10] = tested on: K562; assay: Cytotoxicity against human K562 cells assessed as induction of cell death incubated for 72 hrs by MTT assay; type: functional; details: read-out: LC50 (the source's name); summary of the method: as §2
[11] = tested on: HT-29; assay: Cytotoxicity against human HT-29 cells assessed as inhibition of cell growth incubated for 72 hrs by MTT assay; type: functional, cell-based; details: HT-29, 72 h
Summary of the method: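 HT-29 cells (McCoy medium, 10% FBS, 2 mM glutamine) seeded at 2,500/well, treated 24 h later for 72 h. MTT (5 mg/mL solution) 2 h, formazan dissolved in DMSO, A570 corrected for cell-free blanks with compound. Untreated wells set as 100%. Quadruplicates, at least three independent experiments.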

[12] = tested on: HT-29; assay: Cytotoxicity against human HT-29 cells assessed as dead cells at 0.1 to 2 uM incubated for 72 hrs by trypan blue staining based optical microscopic analysis relative to control; type: functional; details: dose 0.1-2 µM
Summary of the method: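 HT-29 cells were grown in McCoy medium with 10% FBS and 2 mM L-glutamine at 37 °C under 5% CO2, seeded at 30,000 per well and treated 24 h later for 72 h. Cells were PBS-washed, trypsinized, mixed 1:1 with trypan blue, and viable and dead cells were counted by light microscopy. Each condition was run three times.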

[13] = tested on: HT-29; assay: Downregulation of SDHA protein expression in human HT-29 cells incubated for 24 hrs by Western blot analysis; type: functional, cell-based; details: dose 0.1-1 µM, DDE = dose-dependent effect
Summary of the method: (§3)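 HT-29 cells exposed 24 h at 0.1, 0.5 and 1 µM; RIPA lysates, 30 µg protein on 4–15% stain-free SDS-PAGE, PVDF transfer. Anti-SDH-A (mouse, 1:500) or anti-SDH-B (rabbit, 1:250) overnight at 4 °C, HRP secondary, ECL. Densitometry normalized to stain-free total protein; duplicate blots.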

[14] = molecular target: T1, Heat shock factor protein 1 (Homo sapiens) (UniProt Q00613); assay: Induction of HSF-1 degradation in human HT-29 cells at 0.5 uM incubated for 24 hrs by Western blot analysis; type: cell-based
T1 sequence (whole entry): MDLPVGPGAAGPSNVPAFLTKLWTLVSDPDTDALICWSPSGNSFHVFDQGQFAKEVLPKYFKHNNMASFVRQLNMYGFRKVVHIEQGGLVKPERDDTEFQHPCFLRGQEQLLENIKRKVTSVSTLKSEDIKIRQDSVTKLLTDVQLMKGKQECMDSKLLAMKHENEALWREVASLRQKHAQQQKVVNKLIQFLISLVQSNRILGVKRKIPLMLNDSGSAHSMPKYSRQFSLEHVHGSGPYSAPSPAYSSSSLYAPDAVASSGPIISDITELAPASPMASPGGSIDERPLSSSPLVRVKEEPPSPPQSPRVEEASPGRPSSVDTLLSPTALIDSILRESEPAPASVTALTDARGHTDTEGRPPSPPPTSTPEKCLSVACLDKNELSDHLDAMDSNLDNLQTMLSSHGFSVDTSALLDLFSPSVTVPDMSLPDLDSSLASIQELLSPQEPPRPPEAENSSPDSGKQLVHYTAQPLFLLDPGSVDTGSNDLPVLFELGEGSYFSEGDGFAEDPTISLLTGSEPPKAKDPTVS
Summary of the method: (§4)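 HT-29 cells treated 24 h, lysed in RIPA with protease inhibitors 30 min on ice. 30 µg protein denatured at 95 °C with β-mercaptoethanol, run on 4–15% stain-free gels, transferred to PVDF. Blocked in 5% milk/TBS-Tween, primary antibody overnight at 4 °C, HRP secondary 1 h, ECL detection. Signals normalized to stain-free total protein. Blots in duplicate.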

[15] = tested on: HT-29; assay: Downregulation of HSP27 protein expression in human HT-29 cells at 0.1 to 0.5 uM incubated for 24 hrs by Western blot analysis; type: functional, cell-based; details: dose 0.1-0.5 µM; summary of the method: as §4
[16] = tested on: HT-29; assay: Downregulation of HSP70 protein expression in human HT-29 cells at 0.1 to 0.5 uM incubated for 24 hrs by Western blot analysis; type: functional, cell-based; details: dose 0.1-0.5 µM; summary of the method: as §4
[17] = tested on: HT-29; assay: Downregulation of SDHB protein expression in human HT-29 cells incubated for 24 hrs by Western blot analysis; type: functional, cell-based; details: dose 0.1-1 µM, DDE = dose-dependent effect; summary of the method: as §3
[18] = tested on: HT-29; assay: Cytotoxicity against human HT-29 cells assessed as reduction in viable cells incubated for 72 hrs by trypan blue staining based optical microscopic analysis relative to control; type: functional, cell-based; details: HT-29, 72 h
Summary of the method: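 HT-29 cells seeded at 30,000/well, treated 24 h later for 72 h. Cells washed with PBS, trypsinized, resuspended in medium and mixed 1:1 with trypan blue. Viable and dead cells counted by optical microscopy on a counting slide. Each condition analysed 3 times.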

[19] = tested on: HT-29; assay: Cytotoxicity against human HT-29 cells assessed as cell mortality at 0.1 to 1 uM incubated for 2 to 6 hrs by MTT assay; type: toxicity, cell-based; details: ht-29, 1 µM, dose lower 0.1 µM, time lower 2 hrs, dose upper 1 µM, time upper 6 hrs

SMILES	EC [1] [µM]	GI50 [2] [nM]	CC50 [3] [nM]	IC50 [2] [nM]	other results
Cn1c(=O)c(NC(=O)c2ccc(OCCC[P+](c3ccccc3)(c3ccccc3)c3ccccc3)cc2)cc2cc(Br)ccc21.[Br-]	0.16	60	380		
Cn1c(=O)c(NC(=O)c2ccc(OCCCCC[P+](c3ccccc3)(c3ccccc3)c3ccccc3)cc2)cc2cc(Br)ccc21.[Br-]	0.093	83	100	87	
Cn1c(=O)c(NC(=O)c2ccc(OCCCCCCCCCCOc3ccc(N(c4ccc(/C=C/c5cc[n+](C)cc5)cc4)c4ccc(/C=C/c5cc[n+](C)cc5)cc4)cc3)cc2)cc2cc(Br)ccc21.[I-].[I-]					viability at 1 µM [4]: 95%; Drug uptake [5]: Active
Cn1c(=O)c(NC(=O)c2ccc(OCCCCCCCCCCCC[P+](c3ccccc3)(c3ccccc3)c3ccccc3)cc2)cc2cc(Br)ccc21.[Br-]	15.2	11000	17900		
OCCCCCCCCCC[P+](c1ccccc1)(c1ccccc1)c1ccccc1.[Br-]					Activity [6]: <=35%
Cn1c(=O)c(NC(=O)c2ccc(OCCCCCCC[P+](c3ccccc3)(c3ccccc3)c3ccccc3)cc2)cc2cc(Br)ccc21.[Br-]	0.18	65	490	82	
Cn1c(=O)c(NC(=O)c2ccc(OCCCCCCCCCCBr)cc2)cc2cc(Br)ccc21				7000	
COc1ccc(C(=O)Nc2cc3cc(Br)ccc3n(C)c2=O)cc1	0.16	60	380		CC50 [7]: 10000 nM; Activity [6]: -30%; CC50 [8]: 7000 nM; CC50 [9]: 2000 nM; CC50 [10]: 48000 nM; IC50 [11]: > 20000 nM
Cn1c(=O)c(NC(=O)c2ccc(OCCCCCCCCCC[P+](c3ccccc3)(c3ccccc3)c3ccccc3)cc2)cc2ccccc21.[Br-]	0.092	26	310	49	
Cn1c(=O)c(NC(=O)c2ccc(OCCCC[P+](c3ccccc3)(c3ccccc3)c3ccccc3)cc2)cc2cc(Br)ccc21.[Br-]	0.091	76	110	82	
Cn1c(=O)c(NC(=O)c2ccc(OCCCCCCCCCC[P+](c3ccccc3)(c3ccccc3)c3ccccc3)cc2)cc2cc(Br)ccc21.[Br-]	0.037	8	180	8	CC50 [7]: 300 nM; viability at 1 µM [4]: 11%; Activity [6]: <=68%; Activity [12]: <10%; Activity [13]: Dde; Activity [14]: Active; Activity [15]: Active; CC50 [8]: 36 nM; Activity [16]: Active; Activity [17]: Dde; CC50 [9]: 180 nM; IC50 [18]: < 100 nM; Activity [19]: Non-Toxic; CC50 [10]: 107 nM; IC50 [11]: < 100 nM
Cn1c(=O)c(NC(=O)c2ccc(O)cc2)cc2cc(Br)ccc21	10.97	5790	17600	7150	
